Reference: ChEMBL document CHEMBL1121887, “A new nontricyclic antidepressant agent. Synthesis and activity of N-[trans-2-(dimethylamino)cyclopentyl]-N-(3,4-dichlorophenyl)propanamide and related compounds” (1981)

Columns and labels:
Assay type in all cases: functional
[1] = species: Mus musculus; assay: Antidepressant activity using yohimbine potentiation test in mice
[2] = species: Mus musculus; assay: Antidepressant activity using oxotremorine antagonism test in mice
[3] = species: Mus musculus; assay: Antidepressant activity using apomorphine potentiation test in mice
Method in brief: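 Male CF-1 mice in groups of four got test compound i.p. (50 and 25 mg/kg) in 0.25% aqueous methylcellulose. 1 h later they got apomorphine 10 mg/kg s.c. and were watched 30 min for stereotyped gnawing and licking, each positive. If ≥3 were positive, the test was repeated at 0.3 log lower doses until ≤1 responded. ED50 and 95% CI by Spearman–Karber.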

Row | SMILES | ED50 ([1]; Mus musculus, read-out: ED50) [mg/kg] | ED50 ([2]; Mus musculus, read-out: ED50) [mg/kg] | ED50 ([3]; Mus musculus, read-out: ED50) [mg/kg] | ED50 [1] [mg/kg] | ED50 [2] [mg/kg] | ED50 [3] [mg/kg]
1 | C=CC(=O)N(c1ccc(Cl)c(Cl)c1)C1CCCC1N(C)C (stereo not drawn) | 2 | 5 | 5 | – | – | –
2 | CN(C)C1CCCC1N(C(=O)C1CCC1)c1ccc(Cl)c(Cl)c1 (stereo not drawn) | 0.8 | 0.6 | > 50 | – | – | –
3 | CCC(=O)N(c1ccc(Cl)c(Cl)c1)C1CCCCCC1N(C)C (stereo not drawn) | 2 | 6 | 20 | – | – | –
4 | CC(C)C(=O)N(c1ccc(Cl)c(Cl)c1)C1CCCC1N(C)C (stereo not drawn) | 2 | 4 | 5 | – | – | –
5 | CCC(=O)N(c1ccc(Cl)c(Cl)c1)C1CCCCCCC1N(C)C (stereo not drawn) | 20 | 10 | 6 | – | – | –
6 | CCC(=O)N(c1ccc(C#N)cc1)C1CCCC1N(C)C (stereo not drawn) | 10 | 40 | > 50 | – | – | –
7 | CCC(=O)N(c1ccc([N+](=O)[O-])cc1)C1CCCC1N(C)C (stereo not drawn) | 20 | 6 | 20 | – | – | –
8 | CN(C)C1CCCC1N(C(=O)C1CCCCC1)c1ccc(Cl)c(Cl)c1 (stereo not drawn) | 1 | 2 | > 50 | – | – | –
9 | CCC(=O)N(c1ccc(Cl)c(Cl)c1)C1CCCCC1N(C)C (stereo not drawn) | 30 | 20 | 20 | – | – | –
10 | CCNC1CCCC1N(C(=O)CC)c1ccc(Cl)c(Cl)c1 (stereo not drawn) | 0.2 | 2 | – | – | – | –
11 | CCC(=O)N(c1ccc(F)cc1)C1CCCC1N(C)C (stereo not drawn) | 5 | 0.08 | > 50 | – | – | –
12 | CCC(=O)N(c1ccc(C(C)=O)cc1)C1CCCC1N(C)C (stereo not drawn) | > 50 | 40 | > 50 | – | – | –
13 | CCC(=O)N(c1cccc(OC)c1)C1CCCC1N(C)C (stereo not drawn) | 0.8 | 4 | 4 | – | – | –
14 | CCC(=O)N(c1cccc(C(F)(F)F)c1)C1CCCC1N(C)C (stereo not drawn) | 0.3 | 0.2 | 0.9 | – | – | –
15 | CN(C)C1CCCC1N(C(=O)C1CC1)c1ccc(Cl)c(Cl)c1 (stereo not drawn) | 0.2 | 0.3 | 0.4 | – | – | –
16 | CCC(=O)N(c1cccc(Cl)c1)C1CCCC1N(C)C (stereo not drawn) | 0.4 | 0.2 | 20 | – | – | –
17 | CCC(=O)N(c1ccc(Cl)c(Cl)c1)C1CCCC1N(C)CCc1ccccc1 (stereo not drawn) | 0.1 | 0.4 | 5 | – | – | –
18 | CN(C)C1CCCC1N(C(=O)c1ccco1)c1ccc(Cl)c(Cl)c1 (stereo not drawn) | 9 | > 50 | > 50 | – | – | –
19 | CCC(=O)N(c1ccc(C(F)(F)F)cc1)C1CCCC1N(C)C (stereo not drawn) | 10 | 25 | 10 | – | – | –
20 | CCC(=O)N(c1ccc(Br)c(Br)c1)C1CCCC1N(C)C (stereo not drawn) | 0.1 | 0.2 | 0.5 | – | – | –
21 | CCCN(CCC)C1CCCC1N(C(=O)CC)c1ccc(Cl)c(Cl)c1 (stereo not drawn) | 2 | 0.1 | > 50 | – | – | –
22 | C=CCNC1CCCC1N(C(=O)CC)c1ccc(Cl)c(Cl)c1 (stereo not drawn) | 0.2 | 3 | – | – | – | –
23 | CC(=O)N(c1ccc(Cl)c(Cl)c1)C1CCCC1N(C)C (stereo not drawn) | 9 | 10 | 20 | – | – | –

Row | SMILES | ED50 ([1]; Mus musculus, read-out: ED50) [mg/kg] | ED50 ([2]; Mus musculus, read-out: ED50) [mg/kg] | ED50 ([3]; Mus musculus, read-out: ED50) [mg/kg] | ED50 [1] [mg/kg] | ED50 [2] [mg/kg] | ED50 [3] [mg/kg]
24 | CCC(=O)N(c1ccc(C(=O)OC)cc1)C1CCCC1N(C)C (stereo not drawn) | > 50 | > 50 | > 50 | – | – | –
25 | CCCC(=O)N(c1ccccc1)C1CCCC1N(C)C (stereo not drawn) | 6 | 10 | 40 | – | – | –
26 | CC(=O)N(c1ccccc1)C1CCCC1N(C)C (stereo not drawn) | 7 | 9 | 40 | – | – | –
27 | CCC(=O)N(c1ccc(Cl)cc1)C1CCCC1N(C)C (stereo not drawn) | 3 | 0.2 | > 50 | – | – | –
28 | CCC(=O)N(c1ccccc1C)C1CCCC1N(C)C (stereo not drawn) | 7 | 5 | > 50 | – | – | –
29 | CCC(=O)N(c1c(F)c(F)c(F)c(F)c1F)C1CCCC1N(C)C (stereo not drawn) | > 50 | > 50 | > 50 | – | – | –
30 | CCC(=O)N(c1ccccc1Cl)C1CCCC1N(C)C (stereo not drawn) | 6 | 2 | > 50 | – | – | –
31 | CCC(=O)N(c1ccc(Cl)c(Cl)c1)C1CCCC1N(C)CCN(C)C (stereo not drawn) | 0.8 | 5 | 20 | – | – | –
32 | CCC(=O)N(c1ccc(Cl)c(Cl)c1)C1CCCC1N(C)CCCN(C)C (stereo not drawn) | 4 | 10 | 30 | – | – | –
33 | CCC(=O)N(c1cc(Cl)c(Cl)c(Cl)c1)C1CCCC1N(C)C (stereo not drawn) | 4 | 40 | 40 | – | – | –
34 | CCC(=O)N(c1cc(Cl)cc(Cl)c1)C1CCCC1N(C)C (stereo not drawn) | 0.9 | 5 | 30 | – | – | –
35 | CCC(=O)N(c1ccc(C)c(Cl)c1)C1CCCC1N(C)C (stereo not drawn) | 1 | 0.6 | 2 | – | – | –
36 | CCC(=O)N(c1ccc(OC)cc1)C1CCCCC1N(C)C (stereo not drawn) | > 50 | > 50 | > 50 | – | – | –
37 | CN(C)C1CCCC1N(C=O)c1ccccc1 (stereo not drawn) | 40 | > 50 | – | – | – | –
38 | CCC(=O)N(c1cccc(Br)c1)C1CCCC1N(C)C (stereo not drawn) | 0.1 | 0.1 | 2 | – | – | –
39 | CCC(=O)N(c1ccc(Cl)c(C)c1)C1CCCC1N(C)C (stereo not drawn) | 2 | 2 | 10 | – | – | –
40 | CCC(=O)N(c1ccc(Cl)cc1)C1CCCCC1N(C)C (stereo not drawn) | 35 | 17 | 14 | – | – | –
41 | CCC(=O)N(c1ccc(Br)cc1)C1CCCC1N(C)C (stereo not drawn) | 2 | 3 | > 50 | – | – | –
42 | CN(C)C1CCCC1N(C=O)c1ccc(Cl)c(Cl)c1 (stereo not drawn) | 9 | 40 | > 50 | – | – | –
43 | CCC(=O)N(c1ccc(OC)c(OC)c1)C1CCCC1N(C)C (stereo not drawn) | 9 | 10 | 10 | – | – | –
44 | CCC(=O)N(c1ccccc1)C1CCCCC1N(C)C (stereo not drawn) | > 50 | > 50 | > 50 | – | – | –
45 | CCC(=O)N(c1ccc(Cl)c(Cl)c1)C1CCCC1N(CC)CC (stereo not drawn) | 0.1 | 0.03 | 0.3 | – | – | –
46 | CCC(=O)N(c1ccc(Cl)c(Cl)c1)C1CCCC1O (stereo not drawn) | 0.4 | 9 | 20 | – | – | –

Row | SMILES | ED50 ([1]; Mus musculus, read-out: ED50) [mg/kg] | ED50 ([2]; Mus musculus, read-out: ED50) [mg/kg] | ED50 ([3]; Mus musculus, read-out: ED50) [mg/kg] | ED50 [1] [mg/kg] | ED50 [2] [mg/kg] | ED50 [3] [mg/kg]
47 | CCC(=O)N(c1ccc(C)cc1)C1CCCCC1N(C)C (stereo not drawn) | > 50 | > 50 | > 50 | – | – | –
48 | CN(C)C1CCCC1N(C(=O)c1cccs1)c1ccc(Cl)c(Cl)c1 (stereo not drawn) | 20 | 10 | > 50 | – | – | –
49 | CCC(=O)N(c1ccc(Cl)c(Cl)c1)C1CCCC1N (stereo not drawn) | 0.02 | 0.8 | – | – | – | –
50 | CCC(=O)N(c1cccc(F)c1)C1CCCC1N(C)C (stereo not drawn) | 0.4 | 0.6 | 5 | – | – | –
51 | CCC(=O)N(c1ccc(Cl)c(Cl)c1)C1CCCC1N(C)Cc1ccccc1 (stereo not drawn) | 0.2 | 40 | > 50 | – | – | –
52 | CCC(=O)N(c1ccc(Cl)c(Cl)c1)C1CCCC1NC (stereo not drawn) | 0.4 | 0.3 | – | – | – | –
53 | CCC(=O)N(c1ccc(F)c(Cl)c1)C1CCCC1N(C)C (stereo not drawn) | 0.2 | 2 | 0.7 | – | – | –
54 | CCC(=O)N(c1ccc(Cl)c(Cl)c1)C1CCCC1N1CCCC1 (stereo not drawn) | 0.6 | 2 | 3 | – | – | –
55 | C=CCN(C)C1CCCC1N(C(=O)CC)c1ccc(Cl)c(Cl)c1 (stereo not drawn) | 0.2 | 0.2 | 6 | – | – | –
56 | CCCC(=O)N(c1ccc(Cl)c(Cl)c1)C1CCCC1N(C)C (stereo not drawn) | 2 | 7 | 0.9 | – | – | –
57 | CCC(=O)N(c1cccc(C)c1)C1CCCCC1N(C)C (stereo not drawn) | > 50 | 15 | > 50 | – | – | –
58 | CCC(=O)N(c1ccccc1)C1CCCC1N(C)C (cis isomer) | – | – | – | 10 | >50 | >50
59 | CCC(=O)N(c1ccc(Cl)c(Cl)c1)C1CCCC1N(C)C (cis isomer) [ECLANAMINE] | – | – | – | 0.9 | 2 | >50
60 | CCC(=O)N(c1ccc(Cl)c(Cl)c1)C1CCCC1N(C)C (stereo in doubt; 6) [ECLANAMINE] | – | – | – | 0.4 | 0.2 | 10
61 | CCC(=O)N(c1ccccc1)C1CCCC1N(C)C (stereo in doubt; 16) | – | – | – | 3 | 2 | 0.8
62 | CCC(=O)N(c1ccc(OC)cc1)C1CCCC1N(C)C (stereo in doubt; 20) | – | – | – | 30 | 20 | –
63 | CCC(=O)N(c1cccc(C)c1)C1CCCC1N(C)C (stereo in doubt; 22) | 3 | 1 | 25 | – | – | –
64 | CCC(=O)N(c1ccc(C)cc1)C1CCCC1N(C)C (stereo in doubt; 24) | – | – | – | 30 | 10 | 10
65 | CCC(=O)N(c1cccc(C)c1)C1CCCC1N(C)C (stereo in doubt; 44) | – | – | – | 3 | 1 | 25
66 | CCC(=O)N(c1ccc(C)cc1)C1CCCC1N(C)C (stereo in doubt; 45) | 30 | 10 | 10 | – | – | –
67 | CCC(=O)N(c1ccc(OC)cc1)C1CCCC1N(C)C (stereo in doubt; 47) | 30 | 20 | > 50 | – | – | –
68 | CN(C)CCCN1c2ccccc2CCc2ccccc21.Cl [IMIPRAMINE HYDROCHLORIDE] | 4 | 1 | 1 | – | – | –
